Screening data: PubChem, several laboratories
STAT3 act = activators of IL-6 induced STAT3 signaling. activation (% of control), % at 5.6 µM. AID 871. 0.91% of 190,000 active. U3A cells, IL-6 STAT3-luciferase reporter, luminescence; 100% = signal with IL-6 EC80 alone;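 active = activation above the screen-wide mean of compound activation plus 3 SD, cut at about 130% in these data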;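 also: 0% = background luminescence of wells with medium and substrate only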
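Material: human STAT1-deficient U3A cells with stable STAT3-luciferase reporter / Probe or stimulus: IL-6 stimulus at 33 ng/mL final / Schedule: 1 h compound pre-exposure, 6 h IL-6 stimulation, 37 °C / Technique: luminescence / Read-out basis: percent of IL-6-only median luminescence / Control set: IL-6-only high control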
FXIa inh 1536 = factor XIa (human) inhibition | AID 798 | purified FXIa, Boc-Glu-Ala-Arg-AMC fluorogenic substrate | 0.14% of 220,000 active | inhibition, % at 5 µM | P03951;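 active = inhibition of at least 40%; inactive = inhibition below 40%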;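 also: fluorescence of freed AMC excited at 355 nm; 0% = enzyme without compound and 100% = no enzyme blank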
AHR act = human AHR activation; AID 2796; P35869; 2.5% of 320,000 active; activation, % at 5 µM; AHR-responsive luciferase reporter cells, luminescence; in the data active = activation above about 47%;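 also: 0% = vehicle wells and 100% = reference agonist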
thrombin 1536 = thrombin (human) inhibition. AID 1046. alpha-thrombin, Boc-VPR-AMC fluorogenic substrate cleavage. inhibition, % at 5 µM. 0.26% of 220,000 active;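 active = inhibition at or above 40%; inactive = inhibition below 40%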;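 also: 0% = enzyme with no compound and 100% = wells without enzyme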
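Material: human alpha-thrombin protein; Also added: Boc-VPR-AMC substrate, 15 µM final; Timing: enzyme reaction carried out at room temperature; Signal: fluorescence, ex 355 nm, em 460 nm; Measure: % inhibition of thrombin; Controls: enzyme without compound as high, wells lacking enzyme as low.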
FXIIa inh = factor XIIa (human) inhibition; purified FXIIa, Boc-QGR-AMC fluorogenic substrate, 2 h; inhibition, % at 5 µM; AID 800; 0.3% of 220,000 active; P00748; in the data active = inhibition above about 40%;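 also: 0% = enzyme with no compound and 100% = blank without enzyme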
KLK5 inh = kallikrein 5 (human) inhibition | Q9Y337 | recombinant hK5, fluorogenic AMC substrate cleavage | inhibition, % at 5 µM | 0.59% of 210,000 active;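 active = inhibition of 40% or more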;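 also: 0% = enzyme controls without compound and 100% = no-enzyme blanks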
AHR act cf = human AHR activation, confirmation; shares compounds with AHR act; human cells, AHR-responsive luciferase reporter, luminescence; activation, % at 9 µM; 87% of 2,300 active; AID 2845; in the data active = activation above about 49%;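 also: HepG2 hepatoma cells carrying a DRE-driven firefly luciferase reporter; 0% = vehicle wells and 100% = reference agonist wells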
PXR act counter = activates human PXR in AHR activator counter-screen; shares compounds with AHR act; cell-based PXR reporter, luciferase luminescence; activation, % at 11.6 µM; 88% of 2,300 active; in the data active = activation above about 11%;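 also: human hepatoma DPX-2 cells expressing full-length human PXR; 0% = DMSO and 100% = reference agonist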
Target sequence (O75469 whole entry, looked up): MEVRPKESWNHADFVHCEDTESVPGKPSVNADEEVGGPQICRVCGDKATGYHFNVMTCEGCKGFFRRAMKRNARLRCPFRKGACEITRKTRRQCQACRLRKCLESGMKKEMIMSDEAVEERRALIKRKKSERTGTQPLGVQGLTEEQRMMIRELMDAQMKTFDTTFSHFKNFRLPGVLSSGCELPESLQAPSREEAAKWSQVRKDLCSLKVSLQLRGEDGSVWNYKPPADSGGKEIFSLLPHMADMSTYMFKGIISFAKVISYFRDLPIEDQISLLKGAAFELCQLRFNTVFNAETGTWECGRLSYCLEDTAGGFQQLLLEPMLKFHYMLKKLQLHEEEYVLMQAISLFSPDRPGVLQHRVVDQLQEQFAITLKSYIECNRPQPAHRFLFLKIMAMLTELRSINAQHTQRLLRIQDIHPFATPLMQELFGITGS
Active calls of the source: *; x = not tested or not shown. A selection: hits, their analogues and other compounds. The true share with any hit is near 3.5%.

SMILES	STAT3 act	FXIa inh 1536	AHR act	thrombin 1536	FXIIa inh	KLK5 inh	AHR act cf	PXR act counter
c1cc(CSc2nnc(-c3ccc4c(c3)OCO4)o2)ccn1	98.2	16.6	87.5*	3.8	21.6	-3.2	52.4*	24.1*
CCN(CC)c1ccc(/C=C2\NC(=O)NC2=O)cc1	93.9	8.3	87.8*	0.6	3.0	-20.9	56.5*	11.3*
Cc1cc(C(=O)OCC(=O)Nc2ccccc2Br)c(C)o1	x	x	-0.5	x	x	x	x	x
FC(F)(F)c1cnc(COc2ccc(Cl)cc2Cl)c(Cl)c1	x	-3.5	-2.0	-7.3	3.9	-3.0	x	x
CC(C)[C@@]1(c2ccc(Cl)cc2)ON(c2ccccc2C(F)(F)F)C1=O	x	x	7.2	x	x	x	x	x
CC(=O)Nc1nc2ccccc2n1CCN1CCOCC1	95.7	7.1	3.3	-1.2	15.2	-8.3	x	x
Cc1cc(/C=N/NC(=O)c2cccs2)c(C)n1-c1cnccn1	113.5	4.2	109.8*	1.1	10.3	16.8	117.8*	21.3*
CCOC(=O)N/N=C/c1cn(CCCOc2ccc(C)cc2)c2ccccc12	92.8	11.4	32.5	-3.5	10.1	-0.7	x	x
CCCCC(=O)OCC(=O)N1N=C(c2c[nH]c3ccccc23)C(O)C1c1ccc(OC)cc1 (stereo unspecified)	x	x	9.3	x	x	x	x	x
NC(=O)N[C@@H](Cc1c[nH]c2ccccc12)C(=O)OCC(=O)N1CCCCC1	101.6	37.9	4.2	-18.6	39.2	30.1	x	x
CCOC(=O)c1c(NC(=O)COC(=O)Cn2cnc3ccccc32)sc2c1CCC(C)C2 (stereo unspecified)	93.5	-6.8	0.4	-9.1	1.8	5.1	x	x
O=C(OCc1cc(=O)n2ccsc2n1)c1ccccc1NCCO	x	x	79.4*	x	x	x	78.8*	5.5
N#C/C(=C1\CCCN1)c1ccc2ccccc2n1	99.4	18.2	21.1	4.8	22.4	6.6	x	x
Fc1ccc(NC(=S)N/N=C/c2ccc(F)c(F)c2)cc1	100.5	-4.9	15.3	-9.2	8.5	-7.5	x	x
Cc1ccc2nc(/C(C#N)=C/c3ccccc3C(=O)O)[nH]c2c1	x	x	29.6	x	x	x	x	x
COc1ccc(-c2nnc3sc(-c4cccs4)nn23)cc1OC	89.2	6.9	-8.9	-4.7	20.2	-11.2	x	x
N#C/C(=C\c1ccc(N2CCCCC2)o1)C(=O)Nc1cccc(Br)c1	110.7	1.1	99.6*	-3.5	7.0	-19.3	72.0*	13.4*
COc1ccc(Nc2ncnc3c2c(C)c(C)n3CCCN(C)C)cc1	x	x	0.3	x	x	x	x	x
COc1cc(NC(=O)C/C(C)=N/NC(=O)Cc2ccccc2)c(OC)cc1Cl	100.4	-7.3	147.3*	-1.2	3.3	-5.3	4.5	15.5*
O=C(Nc1cccc(-c2cn3c(n2)SCC3)c1)c1ccc2ccccc2n1	110.9	0.3	93.7*	-11.8	2.5	1.0	54.2*	39.0*
O=S(=O)(/N=C(/NC(=S)Nc1ccccc1)c1ccccc1)c1ccc(Cl)cc1	x	x	-1.6	x	x	x	x	x
CN=C(Nc1ccc(Cl)cc1)c1ccc(C(F)(F)F)cc1	91.5	6.9	84.8*	1.4	7.1	3.4	98.0*	45.0*
CCOc1ccc(/C=N/NC(=O)c2ccccc2NC(=O)c2ccc(OC)cc2)cc1	86.1	-2.4	106.3*	-9.9	2.5	-13.8	12.9	30.8*
Cn1nnnc1SCC(=O)Nc1ccc2c(c1)OCO2	100.5	12.9	103.0*	9.3	5.7	4.6	114.8*	16.5*
CC(C)C(NC(=O)OCc1ccccc1)C(=O)NC(Cc1ccc(O)cc1)C(=O)O (stereo unspecified)	x	x	-1.5	x	x	x	x	x
Cc1c(-c2ccc(Br)cc2)nc2ccccn12	118.2	3.1	165.2*	-16.2	6.4	-6.7	171.6*	14.5*
Cn1cc(/C=N\NC(=O)c2cccs2)c2ccccc21	94.8	-5.7	148.8*	6.6	5.1	-4.0	109.5*	21.1*
O=C(N/N=C/c1ccsc1)c1c[nH]c2ccccc12	x	x	127.8*	x	x	x	114.8*	21.9*
COc1ccc2nccc(/C=C/c3ccnc4ccc(OC)cc34)c2c1	x	-4.6	104.8*	-8.1	-5.1	-8.2	95.6*	33.7*
